Measurements from ChEMBL document CHEMBL4257537, “Design, synthesis, and biological evaluation of m-amidophenol derivatives as a new class of antitubercular agents” (Medchemcomm, 2018).
Values after ≈ are worked out from the molar mass of the structure shown.

Assays:
[1] = system: Mycobacterium tuberculosis; assay: Antitubercular activity against Mycobacterium tuberculosis H37Ra after 5 days by luminescence assay; assay type: functional; settings: 120 h
How it was run: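 Compounds were 10-point two-fold dilutions in 7H9-Tw-OADC, top 100 µg/mL, final DMSO 2%. Controls were INH 1 µg/mL (zero growth) and DMSO (maximum growth). RLU was read daily in triplicate over days 0–5. Percent growth was fitted to a Gompertz model, and MIC was taken where the inflection point meets the lower asymptote.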

Staphylococcus aureus = assay: Toxicity in Staphylococcus aureus after 18 to 24 hrs by two-fold serial dilution method; assay type: organism-based
Escherichia coli = assay: Toxicity in Escherichia coli after 18 to 24 hrs by two-fold serial dilution method; assay type: organism-based
[2] = system: Mycobacterium tuberculosis; assay: Antimycobacterial activity against Mycobacterium tuberculosis H37Rv after 7 days by microplate alamar blue assay; assay type: functional; settings: 168 h
How it was run: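 Each well held a 1/100 culture dilution plus 10-point two-fold DMSO dilutions (top 100 µg/mL, final DMSO 2%). INH and RIF were the positive controls. After 7 days at 37 °C, Tween 80 and alamarBlue were added for 16–24 h. MIC was the lowest concentration preventing the blue-to-pink change.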

Enterococcus faecalis = assay: Toxicity in Enterococcus faecalis after 18 to 24 hrs by two-fold serial dilution method; assay type: organism-based
HepG2 = assay: Cytotoxicity against human HepG2 cells after 72 hrs by MTT assay; assay type: cell-based; settings: HepG2, 72 h
RAW264.7 = assay: Cytotoxicity against mouse RAW264.7 cells after 72 hrs by MTT assay; assay type: cell-based; settings: RAW264.7, 72 h
[3] = Selectivity index, ratio of IC50 for human HepG2 cells to MIC for Mycobacterium tuberculosis H37Ra; assay type: toxicity; settings: read-out: Selectivity Index
[4] = Selectivity index, ratio of IC50 for mouse RAW264.7 cells to MIC for Mycobacterium tuberculosis H37Ra; assay type: toxicity; settings: read-out: Selectivity Index

Compound	MIC [1] [µg/mL]	also measured
CC(=O)Nc1cc(O)cc(Cc2ccccc2)c1	> 100	
CC1COc2c(N3CCN(C)CC3)c(F)cc3c(=O)c(C(=O)O)cn1c23 (stereo unspecified) [OFLOXACIN]		MIC (Staphylococcus aureus): 0.31 µg/mL (≈ 0.858 µM); MIC (Escherichia coli): 1.25 µg/mL (≈ 3.46 µM)
O=C(Nc1cc(O)cc(Cc2ccccc2)c1)C1CCCC1	2.5 (≈ 8.46 µM)	
O=C(Nc1cc(O)cc(Cc2ccccc2)c1)c1ccc(OC(F)(F)F)cc1	10 (≈ 25.8 µM)	
O=C(Nc1cc(O)cc(Cc2ccccc2)c1)c1cc(C(F)(F)F)cc(C(F)(F)F)c1	> 25	
O=C(Nc1cc(O)cc(Cc2ccccc2)c1)c1cccc(Cl)c1	2.5 (≈ 7.4 µM)	
CC(C)(C)C1CCC(C(=O)Nc2cc(O)cc(Cc3ccccc3)c2)CC1 (stereo unspecified)	> 50	
O=C(Nc1cc(O)cc(Cc2ccccc2)c1)c1cccnc1Cl	5 (≈ 14.8 µM)	
O=C(Nc1cc(O)cc(Cc2ccccc2)c1)c1ccccc1Cl	2.5 (≈ 7.4 µM)	
O=C(Nc1cccc(O)c1)c1ccccc1	> 50	
O=C(Nc1cc(O)cc(Cc2ccccc2)c1)N1CCOCC1	12.5 (≈ 40 µM)	
O=C(Nc1cc(O)cc(C(O)c2ccccc2)c1)c1ccccc1 (stereo unspecified)	> 50	
O=C(Nc1cc(O)cc(Cc2ccccc2)c1)c1ccc(Cl)cc1	2.5 (≈ 7.4 µM)	
CCC1CCC(C(=O)Nc2cc(O)cc(Cc3ccccc3)c2)CC1 (stereo unspecified)	2.5 (≈ 7.41 µM)	
Cc1nnsc1C(=O)Nc1cc(O)cc(Cc2ccccc2)c1	10 (≈ 30.7 µM)	
O=C(O)c1cc(Cc2ccccc2)cc(NC(=O)c2ccccc2)c1	> 50	
CC(C)C(=O)Nc1cc(O)cc(Cc2ccccc2)c1	5 (≈ 18.6 µM)	
Oc1cccc(Cc2ccccc2)c1	> 50	
O=C(Nc1cc(O)cc(Cc2ccccc2)c1)c1ccc(F)c(Cl)c1	5 (≈ 14.1 µM)	
CO[C@H]1/C=C/O[C@@]2(C)Oc3c(C)c(O)c4c(O)c(c(/C=N/N5CCN(C)CC5)c(O)c4c3C2=O)NC(=O)/C(C)=C\C=C\[C@H](C)[C@H](O)[C@@H](C)[C@@H](O)[C@@H](C)[C@H](OC(C)=O)[C@@H]1C [RIFAMPIN]		MIC [2]: 0.003 µg/mL (≈ 0.00365 µM)
O=C(Nc1cc(O)cc(Cc2ccccc2)c1)C(F)(F)F	> 50	
CCCCCc1cc(O)cc(NC(=O)C2CCCCC2)c1	> 50	

Compound	MIC [1] [µg/mL]	also measured
O=C(Nc1cc(O)cc(Cc2ccccc2)c1)C12CC3CC(CC(C3)C1)C2	> 50	
O=C(Nc1cc(O)cc(Cc2ccccc2)c1)c1ccco1	10 (≈ 34.1 µM)	
NNC(=O)c1ccncc1 [ISONIAZID]	0.1 (≈ 0.729 µM)	MIC [2]: 0.41 µg/mL (≈ 2.99 µM)
Cc1ccc(C(=O)Nc2cc(O)cc(Cc3ccccc3)c2)cc1	1.25 (≈ 3.94 µM)	
O=C(Nc1cc(O)cc(Cc2ccccc2)c1)c1ccc(C(F)(F)F)cc1	5 (≈ 13.5 µM)	
Nc1cc(Cc2ccccc2)cc(NC(=O)c2ccccc2)c1	10 (≈ 33.1 µM)	
Cc1ccc(C)c(Cc2cc(O)cc(NC(=O)C3CCCCC3)c2)c1	> 50	
COc1cc(Cc2ccccc2)cc(NC(=O)c2ccccc2)c1	> 50	
O=C(Nc1cc(O)cc(Cc2ccccc2)c1)c1ccc(Cl)cc1Cl	5 (≈ 13.4 µM)	
CC(C)(C)C(=O)Nc1cc(O)cc(Cc2ccccc2)c1	2.5 (≈ 8.82 µM)	
O=C(Nc1cc(O)cc(Cc2ccccc2)c1)C1CCOCC1	6.25 (≈ 20.1 µM)	
O=C(Nc1cc(O)cc(Cc2ccccc2)c1)c1ccccc1	5 (≈ 16.5 µM)	MIC [2]: 0.39 µg/mL (≈ 1.29 µM); MIC (Staphylococcus aureus): > 50 µg/mL; MIC (Escherichia coli): > 50 µg/mL; MIC (Enterococcus faecalis): > 50 µg/mL; IC50 (HepG2): > 330 µM; IC50 (RAW264.7): > 330 µM; selectivity ratio [3]: > 20; selectivity ratio [4]: > 20
CC(C)CCc1cc(O)cc(NC(=O)C2CCCCC2)c1	> 50	
CC1(C)S[C@@H]2[C@H](NC(=O)[C@H](N)c3ccc(O)cc3)C(=O)N2[C@H]1C(=O)O [AMOXICILLIN]		MIC (Staphylococcus aureus): 0.78 µg/mL (≈ 2.13 µM)
O=C(Nc1cc(O)cc(Cc2ccccc2)c1)C1CCCCC1	0.625 (≈ 2.02 µM)	MIC [2]: 0.39 µg/mL (≈ 1.26 µM); MIC (Staphylococcus aureus): > 50 µg/mL; MIC (Escherichia coli): > 50 µg/mL; MIC (Enterococcus faecalis): > 50 µg/mL; IC50 (HepG2): > 161 µM; IC50 (RAW264.7): > 323 µM; selectivity ratio [3]: > 80; selectivity ratio [4]: > 160
O=C(Nc1cc(O)cc(Cc2ccccc2)c1)c1ccc([N+](=O)[O-])cc1	> 50	
CC(C)(C)c1ccc(C(=O)Nc2cc(O)cc(Cc3ccccc3)c2)cc1	2.5 (≈ 6.95 µM)	
O=C(Nc1cc(O)cc(Cc2ccccc2)c1)c1ccc(C2CCCCC2)cc1	> 50	
O=C(Nc1cc(O)cc(Cc2ccccc2)c1)C1CC1	5 (≈ 18.7 µM)	
CCCc1cc(O)cc(NC(=O)C2CCCCC2)c1	> 50	
O=C(Nc1cc(O)cc(Cc2ccccc2)c1)c1cccs1	2.5 (≈ 8.08 µM)	
